# ChEMBL document CHEMBL5058577, “EUbOPEN Chemogenomics Library 2 (Multiplex)” (2022)
# System: U2OS
# Experiment: Multiplex assay against U2OS
# Type: toxicity, cell-based
# Conditions: human
# Outline: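 Live cells were stained at seeding with Hoechst33342, BioTracker Green Microtubule Cytoskeleton Dye, MitoTracker Red and Annexin V Alexa Fluor 680, then imaged on a CQ1 microscope at 37°C and 5% CO2 after compound addition. CellPathfinder machine-learning gating split cells into Hoechst high-intensity objects or normal cells. Normal cells were split into healthy, pyknosed or fragmented nuclei, and pyknosed cells into mitotic or apoptotic. Tubulin, mitochondrial-mass and membrane-permeability phenotypes are per cents of healthy-nucleus cells.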
# [1] = 12 h, 1 µM, compound concentration 1 uM, replicate 1
# [2] = 12 h, 1 µM, compound concentration 1 uM, replicate 2
# [3] = 12 h, 10 µM, compound concentration 10 uM, replicate 1
# [4] = 12 h, 10 µM, compound concentration 10 uM, replicate 2
# [5] = 24 h, 1 µM, compound concentration 1 uM, replicate 1
# [6] = 24 h, 1 µM, compound concentration 1 uM, replicate 2
# [7] = 24 h, 10 µM, compound concentration 10 uM, replicate 1
# [8] = 24 h, 10 µM, compound concentration 10 uM, replicate 2
# [9] = 48 h, 1 µM, compound concentration 1 uM, replicate 1
# [10] = 48 h, 1 µM, compound concentration 1 uM, replicate 2
# [11] = 48 h, 10 µM, compound concentration 10 uM, replicate 1
# [12] = 48 h, 10 µM, compound concentration 10 uM, replicate 2
compound,measurement,setting,value
CCNC1(C(N)=O)CCN(c2ncnc3c2nc(-c2ccccc2Cl)n3-c2ccc(Cl)cc2)CC1 [OTENABANT],Population Apoptotic (%),[1],77%
same,Population Fragmented Nuclei (%),[1],30%
same,Population Healthy Nuclei (%),[1],60%
same,Population Hoechst High Intensity Objects (%),[1],3%
same,Population Membrane Permeable-Phenotype (%),[1],13%
same,Population Mitochondria Different-Phenotype (%),[1],7%
same,Population Mitotic Cells (%),[1],22%
same,Population Normal (%),[1],96%
same,Population Pyknosed Nuclei (%),[1],9%
same,Population Tubulin-Different-Phenotype (%),[1],4%
same,Total Cell Count,[1],254
same,Population Apoptotic (%),[2],85%
same,Population Fragmented Nuclei (%),[2],17%
same,Population Healthy Nuclei (%),[2],74%
same,Population Hoechst High Intensity Objects (%),[2],2%
same,Population Membrane Permeable-Phenotype (%),[2],11%
same,Population Mitochondria Different-Phenotype (%),[2],22%
same,Population Mitotic Cells (%),[2],14%
same,Population Normal (%),[2],97%
same,Population Pyknosed Nuclei (%),[2],7%
same,Population Tubulin-Different-Phenotype (%),[2],10%
same,Total Cell Count,[2],93
same,Population Apoptotic (%),[3],58%
same,Population Fragmented Nuclei (%),[3],31%
same,Population Healthy Nuclei (%),[3],48%
same,Population Hoechst High Intensity Objects (%),[3],6%
same,Population Membrane Permeable-Phenotype (%),[3],81%
same,Population Mitochondria Different-Phenotype (%),[3],63%
same,Population Mitotic Cells (%),[3],41%
same,Population Normal (%),[3],93%
same,Population Pyknosed Nuclei (%),[3],19%
same,Population Tubulin-Different-Phenotype (%),[3],89%
same,Total Cell Count,[3],211
same,Population Apoptotic (%),[4],70%
same,Population Fragmented Nuclei (%),[4],21%
same,Population Healthy Nuclei (%),[4],60%
same,Population Hoechst High Intensity Objects (%),[4],0%
same,Population Membrane Permeable-Phenotype (%),[4],65%
same,Population Mitochondria Different-Phenotype (%),[4],73%
same,Population Mitotic Cells (%),[4],30%
same,Population Normal (%),[4],99%
same,Population Pyknosed Nuclei (%),[4],18%
same,Population Tubulin-Different-Phenotype (%),[4],76%
same,Total Cell Count,[4],112
same,Population Apoptotic (%),[5],79%
same,Population Fragmented Nuclei (%),[5],26%
same,Population Healthy Nuclei (%),[5],61%
same,Population Hoechst High Intensity Objects (%),[5],3%
same,Population Membrane Permeable-Phenotype (%),[5],11%
same,Population Mitochondria Different-Phenotype (%),[5],5%
same,Population Mitotic Cells (%),[5],20%
same,Population Normal (%),[5],96%
same,Population Pyknosed Nuclei (%),[5],11%
same,Population Tubulin-Different-Phenotype (%),[5],7%
same,Total Cell Count,[5],308
same,Population Apoptotic (%),[6],80%
same,Population Fragmented Nuclei (%),[6],24%
same,Population Healthy Nuclei (%),[6],62%
same,Population Hoechst High Intensity Objects (%),[6],4%
same,Population Membrane Permeable-Phenotype (%),[6],15%
same,Population Mitochondria Different-Phenotype (%),[6],15%
same,Population Normal (%),[6],95%
same,Population Pyknosed Nuclei (%),[6],13%
same,Population Tubulin-Different-Phenotype (%),[6],5%
same,Total Cell Count,[6],120
same,Population Apoptotic (%),[7],69%
same,Population Fragmented Nuclei (%),[7],29%
same,Population Healthy Nuclei (%),[7],49%
same,Population Hoechst High Intensity Objects (%),[7],3%
same,Population Membrane Permeable-Phenotype (%),[7],55%
same,Population Mitochondria Different-Phenotype (%),[7],75%
same,Population Mitotic Cells (%),[7],30%
same,Population Normal (%),[7],96%
same,Population Pyknosed Nuclei (%),[7],20%
same,Population Tubulin-Different-Phenotype (%),[7],78%
same,Total Cell Count,[7],218
same,Population Apoptotic (%),[8],80%
same,Population Fragmented Nuclei (%),[8],28%
same,Population Healthy Nuclei (%),[8],53%
same,Population Membrane Permeable-Phenotype (%),[8],47%
same,Population Mitochondria Different-Phenotype (%),[8],72%
same,Population Mitotic Cells (%),[8],20%
same,Population Pyknosed Nuclei (%),[8],18%
same,Population Tubulin-Different-Phenotype (%),[8],62%
same,Total Cell Count,[8],137
same,Population Apoptotic (%),[9],86%
same,Population Fragmented Nuclei (%),[9],24%
same,Population Healthy Nuclei (%),[9],64%
same,Population Hoechst High Intensity Objects (%),[9],1%
same,Population Membrane Permeable-Phenotype (%),[9],7%
same,Population Mitochondria Different-Phenotype (%),[9],4%
same,Population Mitotic Cells (%),[9],13%
same,Population Normal (%),[9],98%
same,Population Pyknosed Nuclei (%),[9],10%
same,Population Tubulin-Different-Phenotype (%),[9],3%
same,Total Cell Count,[9],416
same,Population Apoptotic (%),[10],52%
same,Population Fragmented Nuclei (%),[10],16%
same,Population Healthy Nuclei (%),[10],69%
same,Population Hoechst High Intensity Objects (%),[10],4%
same,Population Membrane Permeable-Phenotype (%),[10],13%
same,Population Mitochondria Different-Phenotype (%),[10],10%
same,Population Mitotic Cells (%),[10],47%
same,Population Normal (%),[10],95%
same,Population Pyknosed Nuclei (%),[10],14%
same,Population Tubulin-Different-Phenotype (%),[10],9%
same,Total Cell Count,[10],137
same,Population Apoptotic (%),[11],86%
same,Population Fragmented Nuclei (%),[11],32%
same,Population Healthy Nuclei (%),[11],43%
same,Population Hoechst High Intensity Objects (%),[11],7%
same,Population Membrane Permeable-Phenotype (%),[11],49%
same,Population Mitochondria Different-Phenotype (%),[11],55%
same,Population Mitotic Cells (%),[11],13%
same,Population Normal (%),[11],92%
same,Population Pyknosed Nuclei (%),[11],23%
same,Population Tubulin-Different-Phenotype (%),[11],51%
same,Total Cell Count,[11],269
same,Population Apoptotic (%),[12],80%
same,Population Fragmented Nuclei (%),[12],29%
same,Population Healthy Nuclei (%),[12],45%
same,Population Hoechst High Intensity Objects (%),[12],10%
same,Population Membrane Permeable-Phenotype (%),[12],43%
same,Population Mitochondria Different-Phenotype (%),[12],66%
same,Population Mitotic Cells (%),[12],20%
same,Population Normal (%),[12],89%
same,Population Pyknosed Nuclei (%),[12],24%
same,Population Tubulin-Different-Phenotype (%),[12],49%
same,Total Cell Count,[12],138
